In paper PMC2903386 (The Journal of Biological Chemistry, 2010):
Non-standard residues stand in square brackets, D forms with d. Residues, ends and D or L forms follow the SMILES beside them. *: point of attachment. X1 = CC[N+]1=C(C=CC=CC=C2N(CCCCCC(=O)NCCN3C(=O)CC(*)C3=O)c3ccc(S(=O)(=O)O)cc3C2(C)C)C(C)(C)c2cc(S(=O)(=O)[O-])ccc21; Ahx = NCCCCCC(=O)O

Tests used:
[1] = Tumor standardized uptake value; type: in vivo; settings: PyMT, mouse, iv, 10 nmol
[2] = molecular target: plasmin (Homo sapiens, UniProt P00747); assay: Cleavage by purified plasmin; type: in vitro ADME; settings: 5 μM purified Cy5-labeled peptide, 50 nM plasmin, 37 °C, 2 h, 16% Tricine gel
plasmin, sequence (P00747 581-810 limits assumed): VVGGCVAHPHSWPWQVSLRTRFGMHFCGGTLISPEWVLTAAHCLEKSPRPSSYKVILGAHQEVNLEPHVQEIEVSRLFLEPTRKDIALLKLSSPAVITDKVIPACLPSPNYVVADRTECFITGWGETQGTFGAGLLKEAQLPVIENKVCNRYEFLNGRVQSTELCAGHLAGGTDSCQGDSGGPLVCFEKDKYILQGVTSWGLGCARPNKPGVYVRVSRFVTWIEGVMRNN
plasmin, sequence (P00747 97-580 partner limits assumed): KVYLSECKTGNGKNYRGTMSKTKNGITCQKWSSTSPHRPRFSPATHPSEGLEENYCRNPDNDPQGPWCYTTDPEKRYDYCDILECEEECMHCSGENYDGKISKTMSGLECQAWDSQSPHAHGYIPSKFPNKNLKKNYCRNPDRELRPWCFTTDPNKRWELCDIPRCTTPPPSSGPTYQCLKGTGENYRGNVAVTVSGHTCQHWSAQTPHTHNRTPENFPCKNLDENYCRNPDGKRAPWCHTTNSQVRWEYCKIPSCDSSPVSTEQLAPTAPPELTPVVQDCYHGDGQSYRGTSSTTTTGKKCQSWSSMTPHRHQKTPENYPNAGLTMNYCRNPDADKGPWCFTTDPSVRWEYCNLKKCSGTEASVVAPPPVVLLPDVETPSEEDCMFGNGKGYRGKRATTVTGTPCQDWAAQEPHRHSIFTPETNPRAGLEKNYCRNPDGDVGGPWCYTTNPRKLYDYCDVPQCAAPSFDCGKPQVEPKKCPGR
Outline: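 Plasmin at 50 nM was incubated with 5 μM purified Cy5-labeled test peptide at 37 °C for 2 h, run alongside 2% tumor, liver or kidney extract digests. Products were resolved on 16% Tricine acrylamide gels and detected by Cy5 fluorescence imaging.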

[3] = Cleavage of Cy5-labeled ACPPs by tumor tissue extract; type: in vitro ADME, mouse; settings: 5 μM purified Cy5-labeled peptide, 2% tumor extract, 37 °C, 2 h, 16% Tricine gel
Outline: (§1)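 Fresh mouse tissue was gently homogenized in PBS on ice and spun at 14,000 × g for 1 min; the supernatant was used. 5 μM purified Cy5-labeled test peptide was incubated with 2% liver or tumor extract in PBS containing ZnCl2 at 37 °C for 2 h. Cleaved and uncleaved peptide were resolved on 16% Tricine gels and imaged by fluorescence.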

[4] = test system: PyMT mammary tumors; assay: Fluorescence imaging contrast in PyMT tumor-bearing mice; type: in vivo, mouse; settings: PyMT mice, fluorescence imaging 6 h after injection of 10 nmol
Outline: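 PyMT transgenic mice bearing spontaneous mammary tumors were anesthetized with ketamine 80 mg/kg plus midazolam 5 mg/kg (1:1) and weighed. They were injected via the tail vein with Cy5 peptide: free peptide 100 μl of 100 μM (10 nmol) or albumin-reactive peptide 100 μl of 30 μM (3 nmol). Maestro imaging (ex 640 ± 24 nm, em >700 nm) was done at 6 h or 48 h, comparing tumor with adjacent normal tissue.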

[5] = Cleavage of Cy5-labeled ACPP by liver tissue extract; type: in vitro ADME, mouse; settings: 5 μM purified Cy5-labeled peptide, 2% liver extract, 37 °C, 2 h, 16% Tricine gel
Outline: as §1

SMILES: CC[N+]1=C(C=CC=CC=C2N(CCCCCC(=O)NCCN3C(=O)CC(SC[C@@H](NC(=O)[C@@H](CCCNC(=N)N)NC(=O)[C@@H](CCCNC(=N)N)NC(=O)[C@@H](CCCNC(=N)N)NC(=O)[C@@H](CCCNC(=N)N)NC(=O)[C@@H](CCCNC(=N)N)NC(=O)[C@@H](CCCNC(=N)N)NC(=O)[C@@H](CCCNC(=N)N)NC(=O)[C@@H](CCCNC(=N)N)NC(=O)[C@@H](CCCNC(=N)N)NC(=O)[C@H](CC(C)C)NC(=O)[C@H](CCCCNC(C)=O)NC(=O)[C@H](CC(C)C)NC(=O)[C@H](CCC(N)=O)NC(=O)[C@H](CC(C)C)NC(=O)[C@H](CCCNC(=N)N)NC(=O)CCCCCNC(=O)[C@@H](CCC(=O)O)NC(=O)[C@@H](CCC(=O)O)NC(=O)[C@@H](CCC(=O)O)NC(=O)[C@@H](CCC(=O)O)NC(=O)[C@@H](CCC(=O)O)NC(=O)[C@@H](CCC(=O)O)NC(=O)[C@@H](CCC(=O)O)NC(=O)[C@@H](CCC(=O)O)NC(=O)[C@H](N)CCC(=O)O)C(N)=O)C3=O)c3ccc(S(=O)(=O)O)cc3C2(C)C)C(C)(C)c2cc(S(=O)(=O)[O-])ccc21 (some centres unmarked) [RLQLK(Ac)L ACPP] (H-[dE][dE][dE][dE][dE][dE][dE][dE][dE][Ahx]RLQLK(Ac)L[dR][dR][dR][dR][dR][dR][dR][dR][dR][dC](X1)-NH2)
- SUV at 6 h [1]: 0.48 ± 0.04 SUV
- cleavage by plasmin (in words) [2]: not cleaved
- cleavage by tumor extracts, comparison with parent (in words) [3]: efficiently cleaved
- Tumor to non-tumor contrast, free peptide [4]: less than 3 fold
- cleavage by liver tissue extract compared with parent RLQLKL ACPP (in words) [5]: significantly reduced
